IDE act: activators of human insulin-degrading enzyme in cells | P14735 | HEK cells, FAbeta-B cleavage, fluorescence polarization; 0% vehicle, 100% cell-free pure enzyme wells | activation, % at 5.96 µM | 340,000 compounds, 0.073% hits;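 active means activation above the mean of all tested compounds plus 3 SD, set per screening campaign, cut at about 17% in these data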
UBC13 polyUb: inhibitors of human UBC13 polyubiquitin chain formation; inhibition, % at 20 µM; 330,000 compounds, 0.47% hits; TR-FRET; P61088; AID 485273; in the data active means inhibition above about 45%, passing the limit was not always enough; inconclusive means no clear call, values can overlap the other calls
IDE inh: inhibitors of human insulin-degrading enzyme in cells; inhibition, % at 5.59 µM; P14735; AID 434962; HEK cells, FAbetaB cleavage, fluorescence polarization; 320,000 compounds, 0.41% hits;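 active means percent inhibition above the average of all tested compounds plus 3 SD, set per screening campaign, cut at about 16% in these data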;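 further: IDE supplied by intact live HEK cells; FP after avidin binding of uncleaved biotin substrate so inhibition keeps polarization high; 0% = DMSO wells and 100% = 60 µM reference IDE inhibitor Ii1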
procasp3 activ: procaspase-3 (human) activation; P42574; recombinant procaspase-3 D3A, Ac-DEVD-pNA absorbance 405 nm; activation, % at 8.5 µM; 330,000 compounds, 0.11% hits; AID 463141;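 active means activation above the mean of all tested compounds plus 3 SD, cut at about 21% in these data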;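 further: 0% = DMSO alone and 100% = DMSO wells spiked with extra 5 µM PC-3 D3A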
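Evaluation: percent activation relative to control range; Material: Procaspase-3 D3A mutant, all three cleavage aspartates alanine; Compound: single dose, 8.5 µM nominal compound, 0.8% DMSO; Replication: one well per compound; Signal: absorbance at 405 nm, 0 and 120 min; Schedule: 1 h preincubation plus 2 h reaction at 25 °C.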
PHOSPHO1 inh: blocks human PHOSPHO1 phosphatase activity; Q8TCT1; recombinant PHOSPHO1, absorbance phosphatase assay; inhibition, % at 13.3 µM; 290,000 compounds, 1.1% hits; in the data active means inhibition above about 60%
Target sequence (Q8TCT1 whole entry, looked up): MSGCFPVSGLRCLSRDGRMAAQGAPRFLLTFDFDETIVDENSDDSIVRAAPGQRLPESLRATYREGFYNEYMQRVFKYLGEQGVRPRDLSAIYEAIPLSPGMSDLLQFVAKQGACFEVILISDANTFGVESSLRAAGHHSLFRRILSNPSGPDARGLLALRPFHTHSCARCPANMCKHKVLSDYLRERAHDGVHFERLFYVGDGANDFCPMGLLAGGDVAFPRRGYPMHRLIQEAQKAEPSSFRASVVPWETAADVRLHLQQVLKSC
procasp7 counter: counter-screen for procaspase-3 activators: activators of human procaspase-7; AID 463210; activation, % at 8.5 µM; recombinant procaspase-7, Ac-DEVD-pNA absorbance 405 nm; D23A/D198A/D206A triple mutant, cannot self-cleave; scale: DMSO 0, 5 µM enzyme 100; P55210; 330,000 compounds, 0.093% hits;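 active means percent activation above the screen-wide mean plus 3 SD, cut at about 25% in these data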
Target sequence (P55210 whole entry D23A/D198A/D206A): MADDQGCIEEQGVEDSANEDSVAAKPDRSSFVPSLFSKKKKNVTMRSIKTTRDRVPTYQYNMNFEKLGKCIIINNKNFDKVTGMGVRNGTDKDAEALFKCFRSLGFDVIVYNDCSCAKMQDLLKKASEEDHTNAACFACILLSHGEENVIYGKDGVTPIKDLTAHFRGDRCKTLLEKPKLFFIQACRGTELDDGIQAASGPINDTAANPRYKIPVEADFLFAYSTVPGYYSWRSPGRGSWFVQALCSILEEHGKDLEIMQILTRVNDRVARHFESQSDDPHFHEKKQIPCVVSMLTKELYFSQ
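System: Procaspase-7 triple mutant (PC-7 D3A); measure: % activation from two-timepoint absorbance difference, scaled to controls; times: 1 h compound preincubation, 2 h substrate cleavage, 25 °C; also added: Ac-DEVD-pNA substrate, 400 µM as added; measured by: Epi-absorbance of released pNA at 405 nm, two timepoints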
An asterisk follows results filed as active; u = inconclusive; x = not tested or not shown. This is a sample that favours compounds with a hit; in the whole collection about 1.9% have one here.

SMILES	IDE act	UBC13 polyUb	IDE inh	procasp3 activ	PHOSPHO1 inh	procasp7 counter
Cc1ccsc1/C=N/n1c(-c2ccco2)n[nH]c1=S	-3	-12	3	-13	62*	-16
CCOc1ccccc1CN1CCNC(=O)C1CC(=O)NCc1nc(C)cs1 (stereo unspecified)	4	0	x	x	36	x
COc1ccccc1N(C(=O)c1snc(C(N)=O)c1N)C(C(=O)NCc1ccccc1)c1ccc(O)cc1 (stereo unspecified)	-2	7	x	x	18	x
O=C(CSc1nc2ccccc2s1)CSc1nc2ccccc2s1	1	-3	-1	-5	60*	-6
CN(C)C(CNC(=O)c1ccc(NS(=O)(=O)c2ccc3[nH]c(=O)[nH]c3c2)cc1)c1ccccc1 (stereo unspecified)	3	-6	-7	-6	x	-2
CC(C)n1c(-c2ccc(C(C)(C)C)cc2)n[nH]c1=S	-14	4	-2	-15	99*	-21
Cc1nn(CCc2n[nH]c(=S)n2-c2cccc(Cl)c2)c(C)c1[N+](=O)[O-]	-7	-4	3	-10	93*	-20
COC(=O)[C@]1(C)N[C@H](CN(C)C(=O)Nc2ccc(C)cc2)[C@@H]2C(=O)N(C)C(=O)[C@@H]21	5	-18	2	-10	x	3
COc1ccc(NC(=O)c2ccccc2[N+](=O)[O-])cc1	-3	-10	6	1	16	-4
C=CCn1c(Cc2c[nH]c3ccccc23)n[nH]c1=S	0	8	3	-11	95*	-10
Cc1ccc(N(CC(=O)NCc2ccc(F)cc2)S(=O)(=O)c2c(C)nn(C)c2C)cc1	1	-1	10	8	62*	-3
Cn1c(SCc2nc(-c3ccc(Br)cc3)no2)nnc1-c1ccco1	-8	-9	9	4	8	1
Nc1ccc(Sc2ccccc2Cl)nc1	0	-9	4	-4	x	3
COc1ccc(-c2nn3c(C4CCCCC4)nnc3s2)cc1OC	4	-17	-3	-16	83*	-22
COC(=O)c1ccccc1-c1c2ccc(=N)cc-2oc2cc(N)ccc12	39*	x	-3	-6	x	-1
CN(C)CCCN(C(=O)CCc1ccccc1)c1nc2ccc(F)cc2s1	2	31	0	-8	-1	4
CCc1ccc(Nc2n[n+](-c3ccccc3)c(-c3ccc(OCc4ccccc4)cc3)s2)cc1	-2	-35	1	3	-24	-3
S=c1[nH]nc(-c2ccncc2)n1Cc1ccccc1	3	2	1	-8	88*	-10
N#Cc1c2c(c(=S)n(-c3ccccc3)c1N)CCCC2	-3	-11	5	11	61*	2
Oc1ccc2c(ccc3[nH]cnc32)c1	3	4	3	-5	-10	2
CC(C)(C)c1ccc(/C([O-])=C(/C(=S)NCc2ccco2)[n+]2ccccc2)cc1	x	-2	2	-10	84*	-10
CC1=CC(C)(C)Nc2ccc(OC(=O)CN3C(=O)c4cccc5cccc(c45)C3=O)cc21	-3	x	6	-13	11	-4
COc1ccc(S(=O)(=O)C(C#N)c2nc3ccccc3nc2N2CCC(C)CC2)cc1 (stereo unspecified)	x	-24	9	-7	100*	5
COC(=O)c1ccc(C(=O)OC)c(NC(=O)COC(=O)CCOc2ccc(C)cc2)c1	9	3	0	-8	x	0
CCOC(=O)c1c(CN2CCNCC2)nc2ccc(Cl)cc2c1-c1ccccc1	0	x	x	x	x	x
SMILES	IDE act	UBC13 polyUb	IDE inh	procasp3 activ	PHOSPHO1 inh	procasp7 counter
Cc1cc(=O)n2c3ccccc3n(CC(O)CN3CCCC3)c2c1C#N (stereo unspecified)	6	5	1	6	62*	2
COc1ccc(CCN2CC(C(=O)N(C)CCn3nc(C)cc3C)CCC2=O)cc1 (stereo unspecified)	9	8	-1	3	7	-4
Cc1cccc(NC(=O)COc2coc(CN3CCc4ccccc4C3)cc2=O)c1	-2	1	-3	-7	x	8
O=S(=O)(CCSc1nc2ccccc2s1)c1nc2ccccc2s1	-1	2	-9	-2	76*	-5
CCN(CC)S(=O)(=O)c1cccc(-c2n[nH]c(=S)n2/N=C/c2ccc(Br)cc2)c1	-2	-4	0	-11	70*	-11
CN(CCCNC(=O)CCCOc1cc(=O)n(C)c2ccccc12)Cc1ccccc1	-2	28	5	-2	15	3
CCc1ccc(C(=O)Nc2ccc(OC)c(S(=O)(=O)N3CCOCC3)c2)cc1	2	-5	-2	13	32	1
CCOC(=O)c1sc2cc([N+](=O)[O-])cc(SCC(C)C)c2c1N	3	-34	4	4	64*	1
O=C1NC(=S)N/C1=C/c1cc([N+](=O)[O-])ccc1O	-5	-131	-4	-3	82*	0
COC(=O)Oc1nsnc1N1CCOCC1	9	-1	9	-23	92*	-36
COc1ccc(Cn2c(N)c(C#N)c3nc4ccccc4nc32)cc1	0	-19	-3	-7	-4	-22
COc1ccc(CCNC(=S)NC(=O)c2cccc([N+](=O)[O-])c2)cc1OC	3	2	-6	-1	43	-1
CC(=O)c1csc(CS(=O)(=O)c2ccccn2)n1	-7	2	0	5	61*	8
COc1ccc(OCc2nnc(SCC(=O)NC3CC3)n2C)cc1	10	3	10	9	63*	-11
COc1ccc(S(=O)(=O)N2CCC(O)(c3ccc(Cl)cc3)CC2)cc1OC	6	6	0	12	64*	1
COCCCn1c(-c2ccco2)nc2ccccc2c1=O	1	8	2	-3	-7	11
NC(=O)c1nsc(C(=O)N(Cc2ccccc2F)C(C(=O)NCC2CCCO2)c2ccc(F)cc2)c1N (stereo unspecified)	4	12	1	-1	24	-1
CC[n+]1c(/C=C/Nc2ccccc2)sc2ccccc21	3	-20	7	-16	98*	-13
Cc1ccc2cc(C#N)c(NCCNC(=S)NCCCN(C)C)nc2c1C	6	28	1	2	64*	-7
CCOc1ccc(NC(=O)CN(C)C(=O)c2cc(C3CC3)nn2-c2ccccc2)cc1OCC	3	1	x	x	x	x
CCS(=O)(=O)CCSc1nc2ccccc2s1	-4	0	-1	2	-10	1
CCOc1ccc(N=c2scc(-c3ccccc3)n2CCO)cc1	-2	5	2	-11	98*	-12
Cc1cc(C)n2nc(SC(C)C(=O)NCc3ccco3)nc2n1 (stereo unspecified)	3	-3	7	-9	64*	-5

Bioassay records (PubChem)
